Experimental data gathered from unrelated publications.
Lines come from different studies, so protocols differ.
CTSV: Cathepsin L2 (CTSV, Homo sapiens, UniProt O60911)
MAOB: Amine oxidase [flavin-containing] B (MAOB, Homo sapiens, UniProt P27338)
MMP9 Q279R: Matrix metalloproteinase-9 (MMP9, Homo sapiens, UniProt P14780, Q279R)
EDNRB: Endothelin receptor type B (EDNRB, Homo sapiens, UniProt P24530)

Compound	target	assay	conditions	inhibition [%]
CC(C)C[C@H](NC(=O)[C@H]1O[C@@H]1C(=O)O)C(=O)NCCCCN=C(N)N	CTSV	enzyme activity, inhibitor	0.5 µM	94
CN(CCN1CCC(OC(=O)Nc2ccccc2-c2ccccc2)CC1)C(=O)c1ccc(CN2CCC(C(N)=O)CC2)cc1	MAOB	enzyme activity, inhibitor	1 µM	-2
N=C(N)c1ccc2cc(OC(=O)c3ccc(N=C(N)N)cc3)ccc2c1	MMP9 Q279R	enzyme activity, inhibitor	10 µM	11
COc1cc(Nc2ncc(F)c(Nc3ccc4c(n3)NC(=O)C(C)(C)O4)n2)cc(OC)c1OC	Phosphatidylinositol 3-kinase C2 domain-containing subunit gamma (PIK3C2G, Homo sapiens, UniProt O75747)	binding, competition with immobilised ligand	10 µM	48
c1ccc(C(NCCNC(c2ccccc2)c2ccccc2)c2ccccc2)cc1	MAOB	enzyme activity, inhibitor	10 µM	5
CN1CCN(CCCOc2ccc3occc(=O)c3c2)CC1	MAOB	enzyme activity, inhibitor, fluorescence	10 µM	20
CCOC(=O)c1ccc(OC(=O)CCCCCNC(=N)N)cc1	CTSV	enzyme activity, inhibitor	10 µM	3
COCc1c(-c2cc3cc(C)cc(OC)c3s2)c2c(N)ncnn2c1CN1CCNC(=O)C1	EDNRB	ligand displacement, radioligand	10 µM	-1
O=c1ccoc2ccc(OCCCCN3CCCCC3)cc12	MAOB	enzyme activity, inhibitor, fluorescence	10 µM	63
COc1ccc(S(=O)(=O)N(CC(=O)NO)CC(C)C)cc1	MMP9 Q279R	enzyme activity, inhibitor	0.1 µM	96
C[C@@H]1CCCN1CCCCOc1ccc2occc(=O)c2c1	MAOB	enzyme activity, inhibitor, fluorescence	10 µM	28
O=C(Nc1cccnn1)N1CCN([C@@H]2CCOc3cc(C(F)(F)F)ccc32)CC1	Matrix metalloproteinase-9 (MMP9, Homo sapiens, UniProt P14780)	enzyme activity, inhibitor	20 µM	8
CC(C)N1CCC[C@H]1CNC(=O)c1cn(C2CCCC2)c(=O)c2c1c1ccccc1n2C	EDNRB	ligand displacement, radioligand	10 µM	3
